Calls of active or inactive are those of the source. No cut-off for these calls is given here.
Columns and labels:
TT [1] = assay: Induction of apoptosis in human TT cells assessed as caspase 3/7 activation at 10 uM after 72 hrs by luminescence assay relative to control; type: functional
Outline: (§1)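 TT cells (2 × 10^4/well) exposed 72 h to compound, treatment renewed every 24 h; vehicle 0.1% DMSO. Caspase-Glo 3/7 reagent added at room temperature, plates shaken 30 s, incubated 1 h, luminescence (RLU) read. Mean ± SE percent RLU vs vehicle control; three independent experiments in six replicates.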

TT [2] = assay: Cytotoxicity against human TT cells assessed as reduction in cell viability at 10 uM after 72 hrs by ATPlite assay relative to control; type: functional
Outline: (§2)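 TT or MCF12A cells seeded at 2 × 10^4/well, exposed to compound for 72 h with treatment renewed every 24 h; vehicle control 0.1% DMSO. Viable cell number read by ATPlite luminescence (RLU). Results are mean ± SE percent RLU vs vehicle-treated control from three independent experiments in six replicates.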

TT [3] = assay: Effect on total TIM16 protein level in human TT cells at 10 uM after 24 hrs by Western blotting analysis; type: functional, cell-based
Outline: (§3)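 TT cells treated 24 h with 10 μM compound alone or with 50 nM staurosporine, then lysed in RIPA buffer on ice 30 min and centrifuged; protein by BCA. Lysates run on 10% SDS-PAGE, blotted to nitrocellulose, probed with rabbit anti-Tim 16 (1:1000), HRP anti-rabbit IgG (1:5000), ECL detection; stripped and reprobed for β-actin loading control.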

TT [4] = assay: Effect on total TIM16 protein level in human TT cells at 10 uM after 24 hrs by Western blotting analysis in presence of staurosporine; type: functional, cell-based; outline: as §3
TT [5] = assay: Cytotoxicity against human TT cells assessed as reduction in cell viability at 5 uM after 72 hrs by ATPlite assay; type: functional, cell-based; outline: as §2
TT [6] = assay: Potentiation of staurosporine-induced cytotoxicity against human TT cells assessed as reduction in cell viability at 5 to 10 uM after 72 hrs by ATPlite assay; type: functional, cell-based
Outline: (§4)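 Cells seeded at 2 × 10^4/well, given 5 or 10 μM compound alone or combined with 50 nM staurosporine, treatments renewed every 24 h for 72 h; vehicle 0.1% DMSO. ATPlite luminescence (RLU) read-out, expressed as mean ± SE percent of vehicle-treated control; three independent experiments, six replicates each.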

TT [7] = assay: Induction of apoptosis in human TT cells assessed as caspase 3/7 activation at 5 uM after 72 hrs by luminescence assay; type: functional, cell-based; outline: as §1
TT [8] = assay: Potentiation of staurosporine-induced apoptosis in human TT cells assessed as caspase 3/7 activation at 5 uM after 72 hrs by ATPlite assay relative to control; type: functional; settings: in the assay text read “Caspase-Glo 3/7 assay” for “ATPlite assay”
Outline: (§5)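 TT cells (2 × 10^4/well) given 5 or 10 μM compound alone or with 50 nM staurosporine, renewed every 24 h, for 72 h. Caspase 3/7 activity by Caspase-Glo 3/7: reagent added at room temperature, 30 s shake, 1 h incubation, luminescence read. Mean ± SE percent RLU vs vehicle control, three experiments in six replicates.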

TT [9] = assay: Potentiation of staurosporine-induced apoptosis in human TT cells assessed as caspase 3/7 activation at 10 uM after 72 hrs by ATPlite assay relative to control; type: functional; settings: in the assay text read “Caspase-Glo 3/7 assay” for “ATPlite assay”; outline: as §5
TT [10] = assay: Induction of apoptosis in human TT cells assessed as decrease in mitochondrial membrane potential at 10 uM by JC-1 staining-based fluorescence microscopic analysis; type: functional, cell-based
Outline: (§6)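 TT cells treated with 5 or 10 μM compound, 50 nM staurosporine, or the combination. Mitochondrial membrane potential assessed with JC-1 dye, 30 min at 37 °C, by fluorescence microscopy; red aggregate fluorescence indicates retained potential, green monomer fluorescence a fall in potential.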

TT [11] = assay: Potentiation of staurosporine-induced apoptosis in human TT cells assessed as decrease in mitochondrial membrane potential at 10 uM by JC-1 staining-based fluorescence microscopic analysis; type: functional, cell-based; outline: as §6
TT [12] = assay: Induction of apoptosis in human TT cells assessed as caspase 3/7 activation at 1 to 10 uM after 72 hrs by luminescence assay; type: functional, cell-based; outline: as §1
TT [13] = assay: Cytotoxicity against human TT cells assessed as reduction in cell viability at 1 to 10 uM after 72 hrs by ATPlite assay; type: functional, cell-based; outline: as §2
TT [14] = assay: Potentiation of staurosporine-induced apoptosis in human TT cells assessed as caspase 3/7 activation at 5 to 10 uM after 72 hrs by ATPlite assay relative to control; type: functional, cell-based; settings: in the assay text read “Caspase-Glo 3/7 assay” for “ATPlite assay”; outline: as §5
TT [15] = assay: Potentiation of staurosporine-induced cytotoxicity against human TT cells assessed as reduction in cell viability at 5 uM after 72 hrs by ATPlite assay relative to control; type: functional; outline: as §4
TT [16] = assay: Potentiation of staurosporine-induced cytotoxicity against human TT cells assessed as reduction in cell viability at 10 uM after 72 hrs by ATPlite assay relative to control; type: functional; outline: as §4
[17] = Cytotoxicity against human MCF12A cells assessed as reduction in cell viability at 5 to 10 uM after 72 hrs by ATPlite assay; type: cell-based; settings: mcf-12a; outline: as §2
[18] = Potentiation of staurosporine-induced cytotoxicity against human MCF12A cells assessed as reduction in cell viability at 5 to 10 uM after 72 hrs by ATPlite assay; type: cell-based; settings: mcf-12a; outline: as §4

SMILES | Activity (TT [1]) [%] | Activity (TT [2]) [%] | Activity (TT [3]) | Activity (TT [4]) | Activity (TT [5]) | Activity (TT [6]) | Activity (TT [7]) | Activity (TT [8]) [%] | Activity (TT [9]) [%] | Activity (TT [10]) | Activity (TT [11]) | Activity (TT [12]) | Activity (TT [13]) | Activity (TT [14]) | Activity (TT [15]) [%] | Activity (TT [16]) [%] | Activity [17] | Activity [18]
CCC1=C(C)/C(=C/c2ccc(C(=O)NC(=N)N)cc2)CCC1(C)C | 300 | 70 | inactive | inactive | inactive | Active | inactive | 40 | 400 | inactive | Active | – | – | – | – | – | – | –
CCC1=C(C)/C(=C/c2ccc(C(=O)NC(N)=O)cc2)CCC1(C)C | – | – | inactive | inactive | – | – | – | – | – | – | – | inactive | inactive | inactive | – | – | – | –
CCC1C(C)C(Cc2ccc(C(=O)NC(=N)N)cc2)CCC1(C)C (stereo not drawn) | – | – | inactive | inactive | – | – | – | 140 | 330 | Active | Active | inactive | inactive | – | 12 | 20 | Non-toxic | Non-toxic
CCC1=C(C)/C(=C/c2ccc(C(=O)O)cc2)CCC1(C)C | – | – | inactive | inactive | – | – | – | – | – | – | – | inactive | inactive | inactive | – | – | – | –
CCC1=C(C)/C(=C/c2ccc(C(N)=O)cc2)CCC1(C)C | – | – | inactive | inactive | – | – | – | – | – | – | – | inactive | inactive | inactive | – | – | – | –

From ChEMBL document CHEMBL3259817, “N-carbamidoyl-4-((3-ethyl-2,4,4-trimethylcyclohexyl)methyl)benzamide enhances staurosporine cytotoxic effects likely inhibiting the protective action of Magmas toward cell apoptosis” (J Med Chem, 2014)
